The term pA2 denotes a measure of antagonist potency on a negative log scale. In general, half-life refers to how long it takes for the measured level to halve. A lower half-life goes with rapid decline.

The species named for data set [1] is Cavia porcellus. The data set is described as follows: Anticholinergic activity was measured by the guinea pig ileum test; c = NA means no activity found at the doses used. The data set is classed as functional. The essentials: (§1)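 Guinea pig whole ileum strips in McEwan's solution, gassed with O2/CO2 95:5, 37 °C organ bath, 1 g tension. Cumulative acetylcholine concentration-response curves were run to constancy, then repeated after 15–20 min equilibration with increasing antagonist concentrations. Mean curves gave dose ratios, from which competitive antagonism and pA2 were derived.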

The species named for data set [2] is Cavia porcellus. Put plainly: Antihistamine activity was measured by the guinea pig ileum test. The format is functional. As to conditions: for Kb: Cavia porcellus, Ileum, read-out: pA2 (converted). The essentials: (§2)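 Guinea pig ileum strips, McEwan's solution, Carbogen, 37 °C, 1 g tension. Cumulative histamine concentration-response curves were recorded before and after 15–20 min equilibration with rising antagonist concentrations. pA2 came from dose ratios of mean curves.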

The species entered for data set [3] is Cavia porcellus. The data set is described as follows: Anticholinergic activity was measured by the guinea pig ileum test. The data set is classed as functional. Particulars: for Kb: Cavia porcellus, Ileum, read-out: pA2 (converted). Put shortly: as §1
The species named for data set [4] is Cavia porcellus. Put plainly: Antihistamine activity was measured by the guinea pig ileum test; c = NA means no activity found at the doses used. The format is functional. Put shortly:
as §2

Data set [5] is described as follows: The hydrolytic kinetics expressed as Kobs was measured at 7.4 pH at 37 degree C. The format is ADME. As to conditions: pH 7.4. The essentials: (§3)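 Chemical hydrolysis in 0.5 M potassium phosphate, pH 7.4, 37 °C. Rate was followed by appearance of the acid product or loss of the quaternary salt. Where salt contained amine hydrochloride, initial concentration was taken from final acid after complete hydrolysis. Half-life was estimated from both where resolved.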

The nature of data set [6]: Half life period was measured at 7.4 pH from d[acid]/dt. The format is ADME. As to conditions: pH 7.4. The essentials: as §3
A short description of data set [7]: Half life period was measured at 7.4 pH from d[quant]/dt. The format is ADME. Particulars: pH 7.4. The essentials: as §3
Data set [8] is described as follows: Cholinergic potency was expressed in terms of relative activity vs acetylcholine. The data set is classed as functional.
Data set [9] is filed under the species Canis familiaris. Put plainly: The hydrolytic kinetics expressed as Kobs was measured in dog plasma at 37 degree C. The format is ADME, Canis lupus familiaris. Put shortly:
(§4)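 Fresh dog blood was centrifuged and the upper layer filtered through 0.8 and 0.2 µm membranes. 2 mL plasma samples with gentisic acid internal standard were incubated. 5 µL aliquots taken at intervals were assayed against acid standard curves in methanol. Rates came from acid appearance or quaternary salt loss.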

Data set [10] is described as follows: Half life period was measured at 37 degree C in dog plasma from d[quant]/dt. The format is ADME, Canis lupus familiaris. Put shortly:
as §4

For `CC[N+](CC)(CC)COC(C)=O`, the pA2 result in data set [1] is “No activity”.
`CC(=O)OC1C[N+]2(COC(=O)C(c3ccccc3)C3CCCC3)CCC1CC2.[Cl-]` (stereo not drawn): the pA2 is on record as 5.7 in [2] and 8.6 in data set [3].
In the case of `C[N+]1(COC(=O)C2(c3ccccc3)CCCC2)CCCC1.[Cl-]`, the pA2 entry in [4] is “No activity”. This molecule came in with a K obs in data set [5] of 0.000181 min⁻¹. In data set [3], the Kb was 50.1 nM. Further, the half-life in data set [6] is 64 h.
Consider `CCC(C(=O)OC[n+]1ccn(C)c1)c1ccccc1.[Cl-]` (stereo not drawn), for which the Kb in data set [2] and in [3] was 1260 nM in each case. For the same molecule, the half-life in data set [7] is 6 h; in data set [6], 5.7 h.
For the molecule `CC[N+](CC)(CC)COC(=O)C1(c2ccccc2)CCCC1`, in data set [4], the pA2 result was “No activity”. In addition, in data set [3], the Kb was 79.4 nM.
`CC[N+](CC)(COC(=O)C(C)(C)C)CC(=O)Nc1c(C)cccc1C`: in [1], the pA2 result is “No activity”. Moreover, in [8], the Activity is 1.
Consider `CCC(C)C(=O)OC[N+]12CCC(CC1)C(OC(C)=O)C2` (stereo not drawn), for which the pA2 result in data set [1] was “No activity”. In addition, in [8], the Activity came out at 1.
For the molecule `CC(C(=O)OC[N+]1(C)CCCC1)(c1ccccc1)c1ccccc1.[Cl-]`, the pA2 entry in data set [4] is “No activity”. In data set [5], this molecule showed a K obs of 0.000193 min⁻¹. In addition, the Kb in [3] was 3.98 nM. For the same molecule, the half-life in data set [6] was 60 h.
In the case of `CCC(C)C(=O)OC[N+]1(C)CCCC1` (stereo not drawn), in data set [2], the Kb is 2510 nM. Also, in data set [1], the pA2 entry was “No activity”.
For the molecule `CC[N+](CC)(CC)COC(=O)C1(c2ccccc2)CC1.[Cl-]`, in [1], the pA2 result is “No activity”. This molecule also gave a K obs in [5] of 0.00055 min⁻¹. The molecule further had a half-life in data set [6] of 21 h.
`C[N+]1(COC(=O)Cc2ccccc2)CCOCC1.[Cl-]` displayed a K obs in data set [9] of 1.73 min⁻¹. Also, the half-life in data set [10] is 4 h; in data set [6], 8 h.
In the case of `CC1CCC[N+]1(C)COC(=O)C1(c2ccccc2)CC1.[Cl-]` (stereo not drawn), the Kb in data set [2] is 575 nM; in [3] it was 251 nM. The K obs in data set [5] stood at 0.00055 min⁻¹. Besides, the half-life in data set [6] was 21 h.
